Experimental data reported in ChEMBL document CHEMBL4393701, “Appendix A. dithioloquinolinethiones as new potential multitargeted antibacterial and antifungal agents: Synthesis, biological evaluation and molecular docking studies” (2019).
In brackets after ≈: the same amount, converted by molar mass.

What was measured:
Bacillus cereus [1] = assay: Antibacterial activity against Bacillus cereus clinical isolate after 24 hrs by iodonitrotetrazolium chloride dye based microdilution assay; format: functional
In short: (§1)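 Fresh overnight cultures adjusted spectrophotometrically to 1×10^5 CFU/mL, giving 1.0×10^4 CFU per well in tryptic soy broth. Compounds were dissolved in 5% DMSO and tested at 0.001-1.0 mg/ml by serial dilution; 5% DMSO was the negative control. After 24 h at 37 °C, 0.2 mg/mL INT solution was added for 30 min at 37 °C and OD read at 655 nm. MIC is the lowest concentration giving significant growth inhibition versus the positive control. Duplicates, repeated three times.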

Bacillus cereus [2] = assay: Bactericidal activity against Bacillus cereus clinical isolate incubated for 24 hrs followed by re-plating on tryptic soy broth; format: functional
In short: (§2)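 Bacteria were grown in tryptic soy broth, 1.0×10^4 CFU per well, with compounds in 5% DMSO at 0.001-1.0 mg/ml for 24 h at 37 °C. Then 10 µL was subcultured into fresh TSB. MBC is the lowest concentration showing no growth after subculture, taken as 99.5% kill of the original inoculum. Duplicates, repeated three times.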

Micrococcus flavus [3] = assay: Antibacterial activity against Micrococcus flavus ATCC 10240 after 24 hrs by iodonitrotetrazolium chloride dye based microdilution method; format: functional; conditions: ATCC 10240, 24 h; in short: as §1
Micrococcus flavus [4] = assay: Bactericidal activity against Micrococcus flavus ATCC 10240 incubated for 24 hrs followed by re-plating on tryptic soy broth; format: functional; conditions: ATCC 10240, 24 h; in short: as §2
Staphylococcus aureus [5] = assay: Antibacterial activity against Staphylococcus aureus ATCC 6538 after 24 hrs by iodonitrotetrazolium chloride dye based microdilution method; format: functional; conditions: ATCC 6538, 24 h; in short: as §1
Staphylococcus aureus [6] = assay: Bactericidal activity against Staphylococcus aureus ATCC 6538 incubated for 24 hrs followed by re-plating on tryptic soy broth; format: functional; conditions: ATCC 6538, 24 h; in short: as §2
Listeria monocytogenes [7] = assay: Antibacterial activity against Listeria monocytogenes NCTC 7973 after 24 hrs by iodonitrotetrazolium chloride dye based microdilution method; format: functional; conditions: NCTC 7973, 24 h; in short: as §1
Listeria monocytogenes [8] = assay: Bactericidal activity against Listeria monocytogenes NCTC 7973 incubated for 24 hrs followed by re-plating on tryptic soy broth; format: functional; conditions: NCTC 7973, 24 h; in short: as §2
Enterobacter cloacae [9] = assay: Antibacterial activity against Enterobacter cloacae clinical isolate after 24 hrs by iodonitrotetrazolium chloride dye based microdilution method; format: functional; in short: as §1
Enterobacter cloacae [10] = assay: Bactericidal activity against Enterobacter cloacae incubated for 24 hrs followed by re-plating on tryptic soy broth; format: functional; in short: as §2
Pseudomonas aeruginosa [11] = assay: Antibacterial activity against Pseudomonas aeruginosa ATCC 27853 after 24 hrs by iodonitrotetrazolium chloride dye based microdilution method; format: functional; conditions: ATCC 27853, 24 h; in short: as §1
Pseudomonas aeruginosa [12] = assay: Bactericidal activity against Pseudomonas aeruginosa ATCC 27853 incubated for 24 hrs followed by re-plating on tryptic soy broth; format: functional; conditions: ATCC 27853, 24 h; in short: as §2
Salmonella typhimurium [13] = assay: Antibacterial activity against Salmonella typhimurium ATCC 13311 after 24 hrs by iodonitrotetrazolium chloride dye based microdilution method; format: functional, Salmonella enterica subsp. enterica serovar Typhimurium; conditions: Salmonella enterica, ATCC 13311, 24 h; in short: as §1
Salmonella typhimurium [14] = assay: Bactericidal activity against Salmonella typhimurium ATCC 13311 incubated for 24 hrs followed by re-plating on tryptic soy broth; format: functional, Salmonella enterica subsp. enterica serovar Typhimurium; conditions: Salmonella enterica, ATCC 13311, 24 h; in short: as §2
Escherichia coli [15] = assay: Antibacterial activity against Escherichia coli ATCC 35210 after 24 hrs by iodonitrotetrazolium chloride dye based microdilution method; format: functional; conditions: ATCC 35210, 24 h; in short: as §1
Escherichia coli [16] = assay: Bactericidal activity against Escherichia coli ATCC 35210 incubated for 24 hrs followed by re-plating on tryptic soy broth; format: functional; conditions: ATCC 35210, 24 h; in short: as §2
Aspergillus fumigatus [17] = assay: Antifungal activity against Aspergillus fumigatus ATCC 1022 after 72 hrs by microdilution technique; format: functional; conditions: ATCC 1022, 72 h
In short: (§3)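 Spores were washed off malt agar with 0.85% saline containing 0.1% Tween 80 and adjusted to about 1.0×10^5 per well. Compounds in 5% DMSO were serially diluted (0.001-1.0 mg/ml) in malt broth with inoculum. Plates were shaken at 160 rpm for 72 h at 28 °C. MIC is the lowest concentration without visible growth under a binocular microscope. Three independent experiments in duplicate.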

Aspergillus fumigatus [18] = assay: Fungicidal activity against Aspergillus fumigatus ATCC 1022 incubated for 72 hrs followed by sub-culturing on broth malt medium and measured after 72 hrs; format: functional; conditions: ATCC 1022, 72 h
In short: (§4)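 After 72 h exposure in malt broth, 2 µL from test wells was subcultured into wells holding 100 µL broth and incubated a further 72 h at 28 °C. MFC is the lowest concentration with no visible growth, taken as 99.5% kill of the original inoculum. Three independent experiments in duplicate.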

Aspergillus versicolor [19] = assay: Antifungal activity against Aspergillus versicolor ATCC 11730 after 72 hrs by microdilution method; format: functional; conditions: ATCC 11730, 72 h; in short: as §3
Aspergillus versicolor [20] = assay: Fungicidal activity against Aspergillus versicolor ATCC 11730 incubated for 72 hrs followed by sub-culturing on broth malt medium and measured after 72 hrs; format: functional; conditions: ATCC 11730, 72 h; in short: as §4
Aspergillus ochraceus [21] = assay: Antifungal activity against Aspergillus ochraceus ATCC 12066 after 72 hrs by microdilution technique; format: functional; conditions: ATCC 12066, 72 h; in short: as §3
Aspergillus ochraceus [22] = assay: Fungicidal activity against Aspergillus ochraceus ATCC 12066 incubated for 72 hrs followed by sub-culturing on broth malt medium and measured after 72 hrs; format: functional; conditions: ATCC 12066, 72 h; in short: as §4
Aspergillus niger [23] = assay: Antifungal activity against Aspergillus niger ATCC 6275 after 72 hrs by microdilution technique; format: functional; conditions: ATCC 6275, 72 h; in short: as §3
Aspergillus niger [24] = assay: Fungicidal activity against Aspergillus niger ATCC 6275 incubated for 72 hrs followed by sub-culturing on broth malt medium and measured after 72 hrs; format: functional; conditions: ATCC 6275, 72 h; in short: as §4
Trichoderma viride [25] = assay: Antifungal activity against Trichoderma viride IAM 5061 after 72 hrs by microdilution technique; format: functional; conditions: IAM 5061, 72 h; in short: as §3
Trichoderma viride [26] = assay: Fungicidal activity against Trichoderma viride IAM 5061 incubated for 72 hrs followed by sub-culturing on broth malt medium and measured after 72 hrs; format: functional; conditions: IAM 5061, 72 h; in short: as §4
Penicillium ochrochloron [27] = assay: Antifungal activity against Penicillium ochrochloron ATCC 9112 after 72 hrs by microdilution technique; format: functional; conditions: ATCC 9112, 72 h; in short: as §3
Penicillium ochrochloron [28] = assay: Fungicidal activity against Penicillium ochrochloron ATCC 9112 incubated for 72 hrs followed by sub-culturing on broth malt medium and measured after 72 hrs; format: functional; conditions: ATCC 9112, 72 h; in short: as §4
[29] = Antifungal activity against Penicillium funiculosum ATCC 36839 after 72 hrs by microdilution technique; format: functional; conditions: Talaromyces pinophilus, ATCC 36839, 72 h; in short: as §3
[30] = Fungicidal activity against Penicillium funiculosum ATCC 36839 incubated for 72 hrs followed by sub-culturing on broth malt medium and measured after 72 hrs; format: functional; conditions: Talaromyces pinophilus, ATCC 36839, 72 h; in short: as §4
Penicillium cyclopium [31] = assay: Antifungal activity against Penicillium verrucosum var. cyclopium food isolate after 72 hrs by microdilution technique; format: functional; in short: as §3
Penicillium cyclopium [32] = assay: Fungicidal activity against Penicillium verrucosum var. cyclopium food isolate incubated for 72 hrs followed by sub-culturing on broth malt medium and measured after 72 hrs; format: functional; in short: as §4

| Compound | MIC (Bacillus cereus [1]) [µM] | MBC (Bacillus cereus [2]) [µM] | MIC (Micrococcus flavus [3]) [µM] | MBC (Micrococcus flavus [4]) [µM] | MIC (Staphylococcus aureus [5]) [µM] | MBC (Staphylococcus aureus [6]) [µM] | MIC (Listeria monocytogenes [7]) [µM] | MBC (Listeria monocytogenes [8]) [µM] | MIC (Enterobacter cloacae [9]) [µM] | MBC (Enterobacter cloacae [10]) [µM] | MIC (Pseudomonas aeruginosa [11]) [µM] | MBC (Pseudomonas aeruginosa [12]) [µM] | MIC (Salmonella typhimurium [13]) [µM] | MBC (Salmonella typhimurium [14]) [µM] | MIC (Escherichia coli [15]) [µM] | MBC (Escherichia coli [16]) [µM] | MIC (Aspergillus fumigatus [17]) [×10⁻² mM] | MFC (Aspergillus fumigatus [18]) [×10⁻² mM] | MIC (Aspergillus versicolor [19]) [×10⁻² mM] | MFC (Aspergillus versicolor [20]) [×10⁻² mM] | further results |
| --- | --- | --- | --- | --- | --- | --- | --- | --- | --- | --- | --- | --- | --- | --- | --- | --- | --- | --- | --- | --- | --- |
| CCOc1ccc2c(c1)-c1c(ssc1=S)C(C)(C)N2C(=O)c1ccc(Cl)c([N+](=O)[O-])c1 | 30.4 (≈ 15 µg/mL) | 60.9 (≈ 30 µg/mL) | 30.4 (≈ 15 µg/mL) | 60.9 (≈ 30 µg/mL) | 30.4 (≈ 15 µg/mL) | 60.9 (≈ 30 µg/mL) | 30.4 (≈ 15 µg/mL) | 60.9 (≈ 30 µg/mL) | 30.4 (≈ 15 µg/mL) | 60.9 (≈ 30 µg/mL) | 30.4 (≈ 15 µg/mL) | 60.9 (≈ 30 µg/mL) | 30.4 (≈ 15 µg/mL) | 60.9 (≈ 30 µg/mL) | 30.4 (≈ 15 µg/mL) | 60.9 (≈ 30 µg/mL) | 4.46 | 12.2 | 12.2 | 24.3 | MIC (Aspergillus ochraceus [21]): 1.62 ×10⁻² mM; MFC (Aspergillus ochraceus [22]): 3.04 ×10⁻² mM; MIC (Aspergillus niger [23]): 2.23 ×10⁻² mM; MFC (Aspergillus niger [24]): 6.09 ×10⁻² mM; MIC (Trichoderma viride [25]): 1.22 ×10⁻² mM; MFC (Trichoderma viride [26]): 1.62 ×10⁻² mM; MIC (Penicillium ochrochloron [27]): 1.22 ×10⁻² mM; MFC (Penicillium ochrochloron [28]): 1.62 ×10⁻² mM; MIC [29]: 3.04 ×10⁻² mM; MFC [30]: 6.09 ×10⁻² mM; MIC (Penicillium cyclopium [31]): 24.3 ×10⁻² mM; MFC (Penicillium cyclopium [32]): 48.7 ×10⁻² mM |
| Cc1ccc2c(c1)-c1c(ssc1=S)C(C)(C)N2C(=O)c1cccnc1 | 12.1 (≈ 4.65 µg/mL) | 0.6 (≈ 0.231 µg/mL) | 12.1 (≈ 4.65 µg/mL) | 0.6 (≈ 0.231 µg/mL) | 0.3 (≈ 0.115 µg/mL) | 0.6 (≈ 0.231 µg/mL) | 0.3 (≈ 0.115 µg/mL) | 0.6 (≈ 0.231 µg/mL) | 0.3 (≈ 0.115 µg/mL) | 0.6 (≈ 0.231 µg/mL) | 0.3 (≈ 0.115 µg/mL) | 0.6 (≈ 0.231 µg/mL) | 0.3 (≈ 0.115 µg/mL) | 0.6 (≈ 0.231 µg/mL) | 12.1 (≈ 4.65 µg/mL) | 0.6 (≈ 0.231 µg/mL) | 7.8 | 15.6 | 7.8 | 15.6 | MIC (Aspergillus ochraceus [21]): 14.6 ×10⁻² mM; MFC (Aspergillus ochraceus [22]): 31.2 ×10⁻² mM; MIC (Aspergillus niger [23]): 1.56 ×10⁻² mM; MFC (Aspergillus niger [24]): 7.8 ×10⁻² mM; MIC (Trichoderma viride [25]): 1.04 ×10⁻² mM; MFC (Trichoderma viride [26]): 2.08 ×10⁻² mM; MIC (Penicillium ochrochloron [27]): 7.8 ×10⁻² mM; MFC (Penicillium ochrochloron [28]): 15.6 ×10⁻² mM; MIC [29]: 15.6 ×10⁻² mM; MFC [30]: 31.2 ×10⁻² mM; MIC (Penicillium cyclopium [31]): 7.8 ×10⁻² mM; MFC (Penicillium cyclopium [32]): 15.6 ×10⁻² mM |
